Non-standard residues stand in square brackets, D forms with d. Residues, ends and D or L forms follow the SMILES beside them. *: point of attachment. Biotin = O=C1N[C@H]2[C@H](CS[C@H]2CCCCC(=O)*)N1; pY = N[C@@H](Cc1ccc(OP(=O)(O)O)cc1)C(=O)O
Columns and labels:
Assay in all cases: Biacore
Type in all cases: binding
human LCK SH3-SH2 = human LCK SH3-SH2 (Homo sapiens, UniProt P06239)
Method in brief: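 Recombinant human LCK SH3-SH2 (aa 58–230), N-terminal His-tagged, nickel-agarose purified, gel-filtered; concentration from A280 using a theoretical extinction coefficient. BIAcore 3000 at 37 °C: ~3000 RU streptavidin amine-coupled to CM5 captured biotinylated peptides (CD2 proline-rich peptides ~100 RU; phospho-CD244 ITSM1 ~25 RU). Protein passed at various concentrations; equilibrium binding fitted for Kd against a control flow cell.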

human PLC-γ1 SH2 N+C = target: T1, human PLC-γ1 SH2 N+C (Homo sapiens, UniProt P19174); conditions: ratio of SPR affinities, PLC-γ1 SH2 N+C versus FYN-SH3-SH2
T1 sequence (P19174 545-749): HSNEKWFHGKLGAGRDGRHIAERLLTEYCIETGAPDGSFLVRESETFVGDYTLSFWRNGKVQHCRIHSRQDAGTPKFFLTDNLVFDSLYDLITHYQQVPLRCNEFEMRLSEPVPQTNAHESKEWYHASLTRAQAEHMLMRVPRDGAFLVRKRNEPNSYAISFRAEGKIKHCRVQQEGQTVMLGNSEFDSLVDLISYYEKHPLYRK

human FYN SH3-SH2 = human FYN SH3-SH2 (Homo sapiens, UniProt P06241)
human FYN SH3-SH2, sequence (P06241 82-248): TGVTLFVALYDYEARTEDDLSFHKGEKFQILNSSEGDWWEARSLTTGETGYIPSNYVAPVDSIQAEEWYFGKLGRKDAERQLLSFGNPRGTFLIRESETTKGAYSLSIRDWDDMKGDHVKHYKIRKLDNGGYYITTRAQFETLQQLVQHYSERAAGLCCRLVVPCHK

human LCK SH3-SH2, sequence (P06239 58-230): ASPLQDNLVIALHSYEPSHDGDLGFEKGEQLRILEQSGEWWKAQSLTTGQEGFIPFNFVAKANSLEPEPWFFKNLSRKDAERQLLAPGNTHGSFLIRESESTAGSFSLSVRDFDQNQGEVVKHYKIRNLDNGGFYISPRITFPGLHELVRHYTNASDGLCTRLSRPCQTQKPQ

## CC(C)[C@H](NC(=O)[C@H](CCCNC(=N)N)NC(=O)[C@H](Cc1c[nH]cn1)NC(=O)CNC(=O)[C@@H]1CCCN1C(=O)[C@@H]1CCCN1C(=O)[C@@H]1CCCN1C(=O)[C@@H]1CCCN1C(=O)[C@H](CCCNC(=N)N)NC(=O)[C@H](Cc1c[nH]cn1)NC(=O)[C@H](CO)NC(=O)[C@@H]1CCCN1C(=O)[C@H](C)NC(=O)[C@H](CCC(N)=O)NC(=O)[C@H](CO)NC(=O)[C@H](CCCNC(=N)N)NC(=O)[C@H](Cc1c[nH]cn1)NC(=O)CNC(=O)[C@@H]1CCCN1C(=O)[C@@H]1CCCN1C(=O)[C@@H]1CCCN1C(=O)[C@@H]1CCCN1C(=O)[C@@H]1CCCN1C(=O)[C@H](Cc1c[nH]cn1)NC(=O)CCCC[C@@H]1SC[C@@H]2NC(=O)N[C@@H]21)C(=O)N[C@@H](CCC(N)=O)C(=O)O [CD2-281-305] (Biotin-HPPPPPGHRSQAPSHRPPPPGHRVQ-OH)
Human LCK SH3-SH2
  Kd: > 1000 µM

## CC(C)C[C@H](NC(=O)[C@@H]1CCCN1C(=O)[C@@H]1CCCN1C(=O)CNC(=O)[C@H](CCCCN)NC(=O)[C@H](CCC(N)=O)NC(=O)CCCC[C@@H]1SC[C@@H]2NC(=O)N[C@@H]21)C(=O)N1CCC[C@H]1C(=O)N[C@@H](CCCNC(=N)N)C(=O)N1CCC[C@H]1C(=O)N[C@@H](CCCNC(=N)N)C(=O)N[C@H](C(=O)N[C@@H](CCC(N)=O)C(=O)N1CCC[C@H]1C(=O)N[C@@H](CCCCN)C(=O)N1CCC[C@H]1C(=O)N1CCC[C@H]1C(=O)N[C@@H](Cc1c[nH]cn1)C(=O)NCC(=O)O)C(C)C [CD2-322] (Biotin-QKGPPLPRPRVQPKPPHG-OH)
Human LCK SH3-SH2
  Kd: > 1000 µM

## CC(C)C[C@H](NC(=O)[C@@H](NC(=O)[C@H](CC(=O)O)NC(=O)[C@@H](NC(=O)[C@H](Cc1ccc(OP(=O)(O)O)cc1)NC(=O)[C@H](CC(=O)O)NC(=O)[C@H](CO)NC(=O)[C@H](CC(N)=O)NC(=O)[C@H](CO)NC(=O)[C@H](CC(N)=O)NC(=O)CCCC[C@@H]1SC[C@@H]2NC(=O)N[C@@H]21)C(C)C)C(C)C)C(=O)N1CCC[C@H]1C(=O)O [EAT-2 127] (Biotin-NSNSD[pY]VDVLP-OH)
Human PLC-γ1 SH2 N+C
  fold increase in affinity of PLC-γ1 compared with FYN binding: 30 fold
Human FYN SH3-SH2; ratio of SPR affinities, relative to CD244 ITSM 1 peptide
  FYN binding, fold weaker than to the CD244 ITSM: ~ 5 fold

## Biotin-KQFQP[pY]FIPIN-OH [CTLA-4, reference compound]
Human FYN SH3-SH2; SPR, 37 °C, biotinylated peptide on streptavidin chip
  FYN-SH3-SH2 binding to immobilised peptide (in words): Negligible binding

— paper PMC2757176 (The Journal of biological chemistry, 2009)
